Screening data (PubChem BioAssay)
CAL PDZ FP-1 – untagged CAL PDZ binding inhibitors, primary screen, biochemical, fluorescence polarization, HTS; Golgi-associated PDZ and coiled-coil motif-containing protein (Homo sapiens), Q9HD26; purified CAL PDZ, TMR-peptide fluorescence polarization, 1 h; inhibition, % at 24.9 µM; actives 0.92% (n = 300,000); AID 602252, 2012;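 active = mean inhibition of at least 30% with at least half of replicates also reaching 30%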;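 also: 0% = DMSO neutral control and 100% = excess unlabeled competitor peptide PRC23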
SR-BI uptake up – activators of SR-BI mediated DiI-HDL uptake, primary screen, ldlA[mSR-BI] CHO cells, DiI fluorescence | activation, % at 12.5 µM | actives 0.096% (n = 320,000) | 3 h; 100 = double the neutral-control signal;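 active = mean replicate activation of at least 60% and every replicate at or above 60%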;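 also: 0% = median plate neutral-control signal and 100% = twice that signal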
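Assay system: LDL receptor-deficient CHO ldlA cells overexpressing murine SR-BI / Medium: BSA-supplemented, HEPES-buffered Ham's F12, pH 7.4 / Probe or stimulus: DiI-labelled HDL at 10 µg/mL final / Timing: compound with DiI-HDL co-incubation, 3 h at 37 °C / Technique: bottom-read cell fluorescence after medium removal, ex 550/em 595 nm / Measure: HDL uptake via cellular fluorescence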
SR-BI HDL uptake – inhibitors of SR-BI mediated HDL lipid uptake, primary screen, ldlA[mSR-BI] cells, fluorescence, single point; Scavenger receptor class B member 1 (Mus musculus), Q61009; ldlA[mSR-BI] CHO cells, DiI-HDL uptake fluorescence, 3 h; inhibition, % at 12.5 µM; actives 0.96% (n = 320,000);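 active = mean replicate inhibition of at least 70% and a set share of replicates each scoring 70 or more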;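 also: 0% = median of neutral control wells and 100% = median of positive control wells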
Target sequence (Q61009 whole entry, looked up): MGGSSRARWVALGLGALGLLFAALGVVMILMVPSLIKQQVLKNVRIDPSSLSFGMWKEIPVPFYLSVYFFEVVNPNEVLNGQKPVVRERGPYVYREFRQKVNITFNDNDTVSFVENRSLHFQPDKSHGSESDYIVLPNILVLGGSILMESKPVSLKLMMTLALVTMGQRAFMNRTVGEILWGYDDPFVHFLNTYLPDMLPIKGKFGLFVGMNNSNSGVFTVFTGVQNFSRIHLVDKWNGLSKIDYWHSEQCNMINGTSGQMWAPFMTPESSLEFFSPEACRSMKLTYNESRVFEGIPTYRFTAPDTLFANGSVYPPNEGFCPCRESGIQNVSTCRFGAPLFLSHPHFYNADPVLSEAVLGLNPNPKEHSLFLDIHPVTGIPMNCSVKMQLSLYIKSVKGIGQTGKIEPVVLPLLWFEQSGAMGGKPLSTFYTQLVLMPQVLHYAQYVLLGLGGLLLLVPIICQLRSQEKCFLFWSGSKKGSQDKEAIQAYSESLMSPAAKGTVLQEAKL
miR122 inh – miR-122 Renilla sensor signal increase in Huh7, primary screen, miR-122 inhibitor project, cell-based, single point, plate reader. Huh7 miR-122 Renilla luciferase sensor, 48 h; neutral wells = 0, positive control = 100. activation (reporter increase), % at 12.5 µM. actives 0.3% (n = 340,000). AID 602342, 2012;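 active = mean replicate activation score at least 90 and every replicate individually at or above 90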;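 also: higher luciferase means less miR-122 activity so hits act as miR-122 inhibitors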
CAL PDZ FP-2 – CAL PDZ peptide-binding inhibitors, primary screen, biochemical, fluorescence polarization, Cer-tagged CAL PDZ, HTS | Golgi-associated PDZ and coiled-coil motif-containing protein (Homo sapiens), Q9HD26 | purified CAL PDZ, TMR-peptide fluorescence polarization, 1 h | inhibition, % at 20 µM | actives 0.02% (n = 330,000);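 active = highest replicate inhibition of at least 40%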;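 also: plate controls were DMSO neutral control wells for no effect and unlabeled competitor peptide control wells for full effect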
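material = purified tagged CAL PDZ domain construct (CerCALP) | compound dosing = 20 µM, one dose | times = 1 h at RT | measured by = fluorescence polarization from S- and P-plane intensities, G-factor corrected | read-out = inhibition from polarization loss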
ARNT-TACC3 inh – disruptors of ARNT/TACC3 protein interaction, primary screen, biochemical, AlphaScreen, single concentration. Transforming acidic coiled-coil-containing protein 3 (Homo sapiens), Q9Y6A5. AlphaScreen His-ARNT PAS-B/GST-TACC3 binding, luminescence; TACC3 fragment carries E629A point mutation. inhibition, % at 9.99 µM. actives 0.66% (n = 390,000). AID 623870, 2012;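 active = mean inhibition of replicates at least 50% and at least half of replicates each reaching 50%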;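 also: 0% = complete ARNT plus TACC3 wells and 100% = ARNT alone without TACC3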
Numbers without * were called inactive; x = no result shown; + = active, no number; [ ] = dose if it differs, or a comment. Compounds with a hit are over-represented: about 2.1% of the library has one in this group of screens.

SMILES	CAL PDZ FP-1	SR-BI uptake up	SR-BI HDL uptake	miR122 inh	CAL PDZ FP-2	ARNT-TACC3 inh
CC(=O)N1CCc2cc(S(=O)(=O)NCC(=O)NCc3ccc(Cl)cc3)ccc21	+	6	-6	6	-1	6
COc1ccc(-n2c(CNC(=O)COc3ccccc3)n[nH]c2=S)cc1	41*	11	-11	-6	0	2
Cc1ccc(C)c(S(=O)(=O)Nc2ccc3sc(C)nc3c2)c1	-4	3	-3	428*	x	0
Clc1ccc(-c2cnnc(-c3ccccn3)n2)cc1	-4	-14	14	-6	-1	61*
CN1C(=O)c2cc(NC(=O)c3cccc(F)c3)ccc2OC[C@H]2O[C@@H](CC(=O)NCc3ccccc3)CC[C@H]21	x	x	x	4[16.7 µM]	x	4
c1ccc2c(Cn3ccnc3)c[nH]c2c1	-1	8	-8	6	-1	1
C[C@H](CO)N1C[C@H](C)[C@H](CN(C)Cc2ccc(C(=O)Nc3ccccc3N)cc2)Oc2ccc(NC(=O)Nc3cccc4ccccc34)cc2CC1=O	x	x	x	96*[16.7 µM]	x	-14
CCOC(=O)c1c(NC(=O)CN2CCN(C(=O)C3CCCO3)CC2)sc(C)c1C (stereo not drawn)	-4	-2	2	4	1	-21
CC(=O)C[C@H]1c2cc(C(F)(F)F)ccc2S(=O)(=O)N1c1ccccc1	-3	7	-7	99*	-1	-1
Cc1c(NC(=S)N/N=C/c2ccc(O)cc2)c(=O)n(-c2ccccc2)n1C	-5	16	-16	3	-3	2
COc1cc(-c2nnc(SCC(=O)O)n2-c2ccccc2)cc(OC)c1OC	69*	x	x	-1	x	-11
CC(C)NC(=O)N(C)C[C@@H]1OCCCC[C@H](C)Oc2ccc(NC(=O)Nc3ccc(F)cc3)cc2C(=O)N([C@@H](C)CO)C[C@H]1C	x	x	x	1[16.7 µM]	x	-3
O=C(CCN1CCCCC1)N[C@@H]1CC[C@H](CCn2cc(-c3ccccc3)nn2)O[C@H]1CO	x	x	x	x	x	3
O=C1COc2cccnc2N1	-2	-1	1	-3	-3	-3
CN1C(=O)c2cc(NC(=O)C3CC3)ccc2OC[C@H]2O[C@H](CC(=O)NCCN3CCCC3)CC[C@@H]21	x	x	x	-22[16.7 µM]	x	-6
COc1ccc(C)cc1NC(=O)COC(=O)c1ccc(OCc2ccc(Cl)cc2Cl)c(OC)c1	-5	28	-28	x	-1	-6
CC(C)NC(=O)N(C)C[C@@H]1Oc2ncc(C#CC3CC3)cc2C(=O)N([C@H](C)CO)C[C@@H]1C	x	x	x	6[16.7 µM]	x	-5
C[C@H]1CCCCO[C@H](CN(C)S(=O)(=O)c2ccc(F)cc2)[C@@H](C)CN([C@@H](C)CO)C(=O)c2cc(NC(=O)Nc3ccc(C(F)(F)F)cc3)ccc2O1	x	x	x	6[16.7 µM]	x	37
O=C(C[C@H]1CC[C@@H](NS(=O)(=O)c2ccc(F)cc2)[C@H](CO)O1)NC1CCC1	x	x	x	x	x	30*
COc1ccc(NC(=O)c2cc(C)nc3ccccc23)cc1S(=O)(=O)N1CCOCC1	-6	-32	32	-5	0	-1
C=CCn1c(Cc2csc(N)n2)nnc1SCC(=O)OCC	-2	36	-36	-3	-1	46*
COc1cccc(-c2nc(NCCN3CCOCC3)c3ccccc3n2)c1O	-11	-30	30	-36	-1	18
CC(=O)Nc1ccc(Nc2nc(-c3sc(C)nc3C)cs2)cc1	0	-74	74*	-8	0	3
O=C(NC(=S)Nc1cccc(NC(=S)NC(=O)c2ccccc2)c1)c1ccccc1	-6	-72	72*	x	0	-1
CC1CN(C2CCN(S(=O)(=O)c3ccccc3)CC2)CC(C)O1 (stereo not drawn)	-2	289*	-289	6	-1	1
SMILES	CAL PDZ FP-1	SR-BI uptake up	SR-BI HDL uptake	miR122 inh	CAL PDZ FP-2	ARNT-TACC3 inh
COCC(=O)Nc1nc2n(n1)C(c1ccc(Cl)cc1)CC(c1ccc(OC)cc1)N2 (stereo not drawn)	-1	-74	74*	-6	-2	4
CC(C)C(=O)NNC(=O)c1ccccn1	x	2	-2	x	0	51*
Nc1ccccc1N=Nc1ccccc1N	-2	5	-5	-3	2	22
O=C(C[C@@H]1C[C@@H]2c3cc(NC(=O)CC4CC4)ccc3O[C@@H]2[C@@H](CO)O1)NCc1cccnc1	x	x	x	1[16.7 µM]	x	-5
CN(C)CC(=O)Nc1ccc2c(c1)[C@@H]1C[C@@H](CC(=O)NCc3cccnc3)O[C@@H](CO)[C@@H]1O2	x	x	x	7[16.7 µM]	x	-1
O=C(CN1C(=O)NC2NC(=O)NC21)NC1CCCCC1 (stereo not drawn)	39*	17	-17	33	-5	-1
Cc1ccc(NC(=S)NCc2ccccn2)cc1	0	26	-26	8	-2	5
Cc1ccc(C)c(N2CCN(CCCNC(=O)CCn3c(=O)c4cccn4c4cccnc43)CC2)c1	x	-68	68	-1	-1	-5
CN(/N=C/c1ccccc1Cl)c1ncc(Cl)cc1C(F)(F)F	44*	-15	15	-7	1	-3
COc1ccc(Br)cc1/C=N/NC(=O)c1cc(OC)c(OC)c(OC)c1	-2	-75	75*	x	-2	0
CNC(=O)C[C@@H]1CC[C@H]2[C@@H](COc3ccc(NC(=O)Cc4cccs4)cc3C(=O)N2C)O1	x	x	x	33[16.7 µM]	x	-31
O=C(C[C@@H]1C=C[C@H](NS(=O)(=O)c2ccc(F)cc2)[C@@H](CO)O1)N1CCC(Cc2ccccc2)CC1	x	x	x	x	x	6
COc1cccc(/C=N/NC(=O)c2ccc(=O)[nH]n2)c1O	-2	x	x	2	-3	-5
C[C@@H]1CCCCO[C@H](CN(C)CC2CC2)[C@H](C)CN([C@@H](C)CO)C(=O)c2cc(NC(=O)Cc3ccccc3)ccc2O1	x	x	x	-5[16.7 µM]	x	-1
CSC(=Nc1ccccc1)N=C(SCc1ccccc1)N(C)C	-4	-86	86*	0	0	-2
C/C=C/c1cnc2c(c1)C(=O)N([C@@H](C)CO)C[C@H](C)[C@@H](CN(C)C(=O)Nc1ccc(OC)cc1)O2	x	x	x	-5[16.7 µM]	x	-9
CSc1cccc(NC(=S)NN(C)C)c1	64*	4	-4	-5	0	-4
